In the library only some 3.7% were active in any assay of this set; here they are far more common.
KCNK3 inh: human KCNK3 channel inhibition, primary screen; O14649; CHO-KCNK3 thallium flux, FluxOR fluorescence; active compounds read low; B-score at 10 µM; hit rate 0.84% among 340,000; AID 602410;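 active = B-score under library mean minus 4 SD, starting fluorescence ratio at most library mean plus 5 SD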;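 also: more negative B-score means stronger inhibition of thallium flux through KCNK3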
hERG rescue: shields human hERG channel from block by proarrhythmic agents; activation (rescue from dofetilide block), less the hit threshold, % at 10 µM; hit rate 0.51% among 310,000; CHO-hERG, FluxOR thallium flux, dofetilide IC70 present; AID 1511;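 active = activation above the mean of controls blocked by dofetilide plus 5 SD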;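 also: thallium influx through hERG after potassium depolarization seen as dye fluorescence rise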
Kir21 inh: Kir2.1 (mouse) channel inhibition; AID 1672; hit rate 0.85% among 310,000; HEK293-Kir2.1, FluxOR thallium flux fluorescence; active compounds read low; B-score at 10 µM;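 active = fluorescence ratio B-score at or below minus 3 SD of library scores, with starting-brightness B-score within 2 SD, cut at about -4.2 in these data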;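 also: channel flux triggered by added potassium and thallium sulfate stimulus; B-score of peak minus minimum fluorescence over baseline after thallium stimulus; more negative B-score means stronger Kir2.1 block with less thallium influx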
KCNQ1 pot: human KCNQ1 channel potentiation or activation. P51787. CHO-K1 KCNQ1, thallium flux FluxOR fluorescence; active compounds read high. B-score at 10 µM. hit rate 0.35% among 310,000. AID 2648;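 active = fluorescence ratio B-score, a plate-corrected score, at least three library SD, with initial intensity B-score within 5 SD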
Target sequence (P51787 whole entry, looked up): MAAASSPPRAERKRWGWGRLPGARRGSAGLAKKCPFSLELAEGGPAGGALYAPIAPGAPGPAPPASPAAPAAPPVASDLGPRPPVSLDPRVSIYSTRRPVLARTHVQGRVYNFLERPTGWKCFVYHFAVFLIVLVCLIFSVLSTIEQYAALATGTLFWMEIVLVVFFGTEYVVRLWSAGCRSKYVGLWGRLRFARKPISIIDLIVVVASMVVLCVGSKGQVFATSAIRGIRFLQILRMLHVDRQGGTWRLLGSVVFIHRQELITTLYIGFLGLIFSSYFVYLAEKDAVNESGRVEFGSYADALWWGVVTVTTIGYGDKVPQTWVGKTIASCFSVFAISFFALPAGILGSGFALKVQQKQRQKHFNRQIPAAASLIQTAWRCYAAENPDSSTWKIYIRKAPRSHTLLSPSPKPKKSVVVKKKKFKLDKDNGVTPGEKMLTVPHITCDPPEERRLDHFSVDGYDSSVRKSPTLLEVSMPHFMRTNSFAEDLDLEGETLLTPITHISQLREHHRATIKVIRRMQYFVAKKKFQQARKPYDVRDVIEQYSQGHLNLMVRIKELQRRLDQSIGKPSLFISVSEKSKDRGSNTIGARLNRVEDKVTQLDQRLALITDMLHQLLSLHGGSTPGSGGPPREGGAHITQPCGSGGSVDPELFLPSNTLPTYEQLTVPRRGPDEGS
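System: Stable KCNQ1 CHO-K1 line | Incubation: 90 min dye loading and 20 min compound exposure, both at room temperature | Measure: Ratio B score | Medium: Assay buffer for compound exposure, DMSO matched across wells | Compound dosing: Single-concentration screen | Probe or stimulus: K+/Tl+ depolarizing stimulus | Measured by: Kinetic FluxOR fluorescence, 10 s baseline plus 110 s post-stimulus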
KCNK9 inh: inhibitors of human KCNK9 two-pore domain potassium channel; HEK293 KCNK9, FluxOR thallium flux fluorescence; active compounds read low; B-score at 10 µM; hit rate 1.2% among 310,000;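 active = ratio B-score over 3 SD below the library mean, with starting fluorescence within 5 SD of its mean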;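 also: negative B-score means less thallium flux so channel inhibition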
KCNQ1 block: inhibitors of human KCNQ1 potassium channel; hit rate 1.3% among 310,000; P51787; AID 2642; CHO-K1 KCNQ1, FluxOR thallium flux fluorescence; active compounds read high; B-score at 10 µM;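 active = compounds whose thallium flux B-score, printed positive for inhibition, exceeds three library SD while starting fluorescence stays within three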;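 also: channel opened by potassium depolarization with thallium stimulus after 20 min compound exposure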
KCNK9 block conf: confirmation of human KCNK9 potassium channel inhibitors. shares compounds with KCNK9 inh. AID 492992. HEK293 KCNK9 cells, FluxOR thallium flux fluorescence. inhibition, % at 10 µM. hit rate 43% among 4,900;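 active = thallium signal inhibited by more than 5 SD of the compound-free buffer control wells, on both duplicate plates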;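 also: 0% = assay buffer control wells without compound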
Kir2-1 spec: mouse Kir2.1 off-target activity of KCNK9 modulators. shares compounds with KCNK9 inh. Kir2.1 cells, FluxOR thallium flux fluorescence. inhibition, % at 10 µM. hit rate 4% among 4,900. AID 492993;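 active = thallium signal drop more than 5 SD beyond the mean of the no-compound control wells, seen in both duplicate plates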;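 also: signal is fluorescence rise after thallium addition divided by baseline fluorescence; plate controls were assay buffer only for no effect and full block by chlorpromazine control for full effect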
KCNK9 uninduced: non-induced cell nonspecific activity of KCNK9 modulators; shares compounds with KCNK9 inh; non-induced KCNK9-HEK293, FluxOR thallium flux; inhibition, % at 10 µM; hit rate 40% among 4,900;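 active = thallium signal drop beyond 5 SD of the untreated control mean, on both duplicate plates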;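 also: plate controls were buffer only IC0 wells for no effect and SID17386958 at its maximal inhibitory level for full effect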
Active calls of the source: *.

Screening O=C(NCc1ccccc1)/C(=C/c1ccc(OC(F)F)cc1)c1ccccc1 returned KCNK3 inh inactive, hERG rescue -7, Kir21 inh 0.29, KCNQ1 pot inactive, KCNK9 inh -11*, KCNQ1 block inactive, KCNK9 block conf 40%*, Kir2-1 spec inactive and KCNK9 uninduced 50%*.
`Cn1nccc1C(=O)OCC(=O)Nc1ccccc1Cl` gave KCNK3 inh inactive, hERG rescue -8, Kir21 inh -2.3, KCNQ1 pot inactive, KCNK9 inh inactive and KCNQ1 block inactive.
O=C(O)/C(=C\c1ccccc1)c1ccccc1 was read as KCNK3 inh inactive, hERG rescue -9, Kir21 inh 0.37, KCNQ1 pot inactive, KCNK9 inh inactive and KCNQ1 block inactive.
Screening Cc1cc(C)c2nc(Cl)c(CN(Cc3ccco3)C(=O)Nc3ccccc3C)cc2c1 returned KCNK3 inh inactive, hERG rescue -9, Kir21 inh -0.04, KCNQ1 pot inactive, KCNK9 inh inactive, KCNQ1 block inactive, KCNK9 block conf inactive, Kir2-1 spec inactive and KCNK9 uninduced inactive.
Screening CC1CCc2c(sc(NC(=O)c3ccc(Cn4cc([N+](=O)[O-])cn4)o3)c2C#N)C1 (configuration not stated) returned KCNK3 inh inactive, hERG rescue -10, Kir21 inh -0.41, KCNQ1 pot inactive, KCNK9 inh -16*, KCNQ1 block inactive, KCNK9 block conf 46%*, Kir2-1 spec inactive and KCNK9 uninduced 30%*.
`CCc1nc(N2CCC(C)CC2)c2oc3ccccc3c2n1` gave KCNK3 inh inactive, hERG rescue -11, Kir21 inh -0.88, KCNQ1 pot inactive, KCNK9 inh -14*, KCNQ1 block inactive, KCNK9 block conf 46%*, Kir2-1 spec inactive and KCNK9 uninduced 36%*.
For COc1ccccc1N1CCN(C(=O)CSc2nc3ccccc3nc2N2CCC(C)CC2)CC1 the results were KCNK3 inh inactive, hERG rescue -15, Kir21 inh -1.1, KCNQ1 pot inactive, KCNK9 inh inactive, KCNQ1 block inactive, KCNK9 block conf inactive, Kir2-1 spec inactive and KCNK9 uninduced inactive.
Cc1cc(C)nc(NC(=O)c2cc(-c3ccc4c(c3)OCO4)nc3ccccc23)c1 was read as KCNK3 inh inactive, hERG rescue -25, Kir21 inh 2.1, KCNQ1 pot inactive, KCNK9 inh inactive, KCNQ1 block inactive, KCNK9 block conf inactive, Kir2-1 spec inactive and KCNK9 uninduced inactive.
For CC1CC(C)CN(S(=O)(=O)c2ccc(C(=O)N3CCN(c4ccccc4)CC3)cc2)C1 (configuration not stated) the results were KCNK3 inh inactive, hERG rescue -5, Kir21 inh 0.64, KCNQ1 pot inactive, KCNK9 inh inactive, KCNQ1 block inactive, KCNK9 block conf inactive, Kir2-1 spec inactive and KCNK9 uninduced inactive.
For COc1cccc(-n2cc(CN(C)Cc3nc(Cc4cccc(F)c4)no3)cn2)c1 the results were KCNK3 inh inactive, hERG rescue -19, Kir21 inh -0.38, KCNQ1 pot inactive, KCNK9 inh inactive, KCNQ1 block inactive, KCNK9 block conf inactive, Kir2-1 spec inactive and KCNK9 uninduced inactive.
Screening Cc1ccc(SCCC(=O)NCCSCc2ccccc2C)cc1 returned KCNK3 inh inactive, hERG rescue -8, Kir21 inh 1.8, KCNQ1 pot inactive, KCNK9 inh inactive, KCNQ1 block inactive, KCNK9 block conf inactive, Kir2-1 spec inactive and KCNK9 uninduced inactive.
Screening COc1ccc(-c2noc(CSc3nnc(Cc4ccccc4)n3-c3ccc(Cl)cc3)n2)cc1 returned KCNK3 inh inactive, hERG rescue -14, Kir21 inh -0.53, KCNQ1 pot inactive, KCNK9 inh inactive, KCNQ1 block inactive, KCNK9 block conf inactive, Kir2-1 spec inactive and KCNK9 uninduced inactive.
Screening COc1ccc(-c2nc(-c3ccc4c(c3)OCO4)[nH]c2-c2ccc(OC)cc2)cc1 returned KCNK3 inh inactive, hERG rescue -5, Kir21 inh 0.68, KCNQ1 pot inactive, KCNK9 inh -9.2*, KCNQ1 block inactive, KCNK9 block conf 65%*, Kir2-1 spec inactive and KCNK9 uninduced inactive.
Screening CN(CCC(=O)c1ccccc1)CCC(=O)c1ccccc1 returned KCNK3 inh inactive, hERG rescue -12, Kir21 inh 0.46, KCNQ1 pot inactive, KCNK9 inh inactive and KCNQ1 block inactive.
For CN1CCN(C(=O)Cn2ncc3c([nH]c4ccccc43)c2=O)CC1 the results were KCNK3 inh inactive, hERG rescue -3, Kir21 inh 0.3, KCNQ1 pot inactive, KCNK9 inh inactive and KCNQ1 block inactive.
CC(C)COc1ccc(C(=O)N(CC(=O)Nc2ccccc2C(F)(F)F)Cc2ccco2)cc1 was read as KCNK3 inh inactive, hERG rescue -14, Kir21 inh 0.57, KCNQ1 pot inactive, KCNK9 inh inactive, KCNQ1 block inactive, KCNK9 block conf inactive, Kir2-1 spec inactive and KCNK9 uninduced inactive.
Cc1ccc(S(=O)(=O)NN2C(=O)/C(=C/c3ccccn3)SC2=S)cc1 was read as KCNK3 inh inactive, hERG rescue -3, Kir21 inh 1.2, KCNQ1 pot inactive, KCNK9 inh inactive and KCNQ1 block inactive.
For O=C(Nc1cccc(-c2nc3ncccc3o2)c1)c1cc2ccccc2o1 the results were KCNK3 inh inactive, hERG rescue -22, Kir21 inh 0.89, KCNQ1 pot inactive, KCNK9 inh -8.3*, KCNQ1 block inactive, KCNK9 block conf 66%*, Kir2-1 spec inactive and KCNK9 uninduced inactive.
`COc1ccccc1NC(=S)NC(=O)C(C)(C)C` gave KCNK3 inh inactive, hERG rescue -5, Kir21 inh -0.52, KCNQ1 pot inactive, KCNK9 inh inactive, KCNQ1 block inactive, KCNK9 block conf inactive, Kir2-1 spec inactive and KCNK9 uninduced inactive.
For Cc1ccc(NCc2nc3ccccc3n2CCOc2ccccc2)cc1 the results were KCNK3 inh inactive, hERG rescue -7, Kir21 inh -0.23, KCNQ1 pot inactive, KCNK9 inh -12*, KCNQ1 block inactive, KCNK9 block conf 40%*, Kir2-1 spec inactive and KCNK9 uninduced 38%*.
C=CCc1c(OC)ccc2c1c(S(=O)(=O)c1ccc(C)cc1)cn2COC was read as KCNK3 inh inactive, hERG rescue -3, Kir21 inh -0.14, KCNQ1 pot inactive, KCNK9 inh inactive and KCNQ1 block inactive.
CC(C)CC1Nc2ncnc(N3CCCCC3)c2N(Cc2ccccc2)C1=O (configuration not stated) was read as KCNK3 inh inactive, hERG rescue -9, Kir21 inh -2.1, KCNQ1 pot inactive, KCNK9 inh -9.1*, KCNQ1 block inactive, KCNK9 block conf 39%*, Kir2-1 spec inactive and KCNK9 uninduced 38%*.

Source: PubChem
